Data published in ChEMBL document CHEMBL4190408 (J Med Chem, 2018).
Converted amounts (≈) assume the structure as drawn.

What was measured:
[1] = Thermodynamic solubility of the compound in pH 7.4 solution after 90 mins by UVLC-MS analysis; format: physicochemical; conditions: for solubility thermodynamic at 1.5 h: pH 7.4 solution, pH 7.4, read-out: Therm_solubility; for Therm_solubility: buffer, pH 7.4, 1.5 h
[2] = target: T1, Voltage-gated inwardly rectifying potassium channel KCNH2 (Homo sapiens, UniProt Q12809)
[3] = target: T2, Cytochrome P450 3A4 (Homo sapiens, UniProt P08684)
[4] = physchem; conditions: buffer, pH 7.4
[5] = Fraction unbound in mouse blood; format: ADME, tissue-based
[6] = Apparent clearance in Balb/c mouse at 10 mg/kg, po after 1 hr; format: ADME, organism-based; conditions: in vivo
[7] = tested on: Mus musculus; assay: Unbound AUC (infinity) in Balb/c mouse at 10 mg/kg, po after 1 hr; format: ADME, organism-based; conditions: in vivo
[8] = tested on: Mus musculus; assay: Unbound Cmax in Balb/c mouse at 10 mg/kg, po after 1 hr; format: ADME, organism-based; conditions: in vivo
[9] = Clearance in Balb/c mouse at 1 mg/kg, iv; format: ADME, organism-based; conditions: Balb/c, in vivo
Outline: (§1)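 Intravenous PK in male Balb/C mice, n=3, at 1 mpk. Vehicle was 30% DMA or 15% NMP, depending on the compound.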

[10] = tested on: Mus musculus; assay: Unbound AUC in Balb/c mouse at 1 mg/kg, iv; format: ADME, organism-based; conditions: in vivo; outline: as §1
[11] = Half life in Balb/c mouse at 1 mg/kg, iv; format: ADME, organism-based; conditions: Balb/c, in vivo; outline: as §1
[12] = Volume of distribution at steady state in Balb/c mouse at 1 mg/kg, iv; format: ADME, organism-based; conditions: Balb/c, in vivo, read-out: Vdss; outline: as §1
[13] = Oral bioavailability in Balb/c mouse at 10 mg/kg after 1 hr; format: ADME, organism-based; conditions: Balb/c, in vivo
Outline: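 Male Balb/C mice, n=3. Oral dose of 10 mpk as a homogeneous suspension of crystalline solid in 0.1% Tween 80, 0.1% silicone antifoam, 1% methylcellulose (400 cps) in water. I.v. dose of 1 mpk in 30% DMA or 15% NMP, depending on the compound. Bioavailability was extrapolated from the i.v./p.o. experiments.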

[14] = in vitro; conditions: human, liver microsomes
[15] = in vitro; conditions: mouse, liver microsomes
[16] = physchem; conditions: phosphate buffer, pH 7.4
[17] = target: T1, Voltage-gated inwardly rectifying potassium channel KCNH2; remark: listed apart in the source
[18] = target: T2, Cytochrome P450 3A4; conditions: liver microsomes
[19] = target: Phosphatidylinositol 4-kinase beta (Homo sapiens, UniProt Q9UBF8); assay: Inhibition of recombinant human full length GST-tagged PI4K3beta expressed in baculovirus expression system using PI lipid kinase substrate after 60 mins by ADP-Glo assay
[20] = buffer, pH 7.4, 1.5 h
[21] = buffer, 1.5 h, pH 7.4

T1 sequence (Q12809 whole entry): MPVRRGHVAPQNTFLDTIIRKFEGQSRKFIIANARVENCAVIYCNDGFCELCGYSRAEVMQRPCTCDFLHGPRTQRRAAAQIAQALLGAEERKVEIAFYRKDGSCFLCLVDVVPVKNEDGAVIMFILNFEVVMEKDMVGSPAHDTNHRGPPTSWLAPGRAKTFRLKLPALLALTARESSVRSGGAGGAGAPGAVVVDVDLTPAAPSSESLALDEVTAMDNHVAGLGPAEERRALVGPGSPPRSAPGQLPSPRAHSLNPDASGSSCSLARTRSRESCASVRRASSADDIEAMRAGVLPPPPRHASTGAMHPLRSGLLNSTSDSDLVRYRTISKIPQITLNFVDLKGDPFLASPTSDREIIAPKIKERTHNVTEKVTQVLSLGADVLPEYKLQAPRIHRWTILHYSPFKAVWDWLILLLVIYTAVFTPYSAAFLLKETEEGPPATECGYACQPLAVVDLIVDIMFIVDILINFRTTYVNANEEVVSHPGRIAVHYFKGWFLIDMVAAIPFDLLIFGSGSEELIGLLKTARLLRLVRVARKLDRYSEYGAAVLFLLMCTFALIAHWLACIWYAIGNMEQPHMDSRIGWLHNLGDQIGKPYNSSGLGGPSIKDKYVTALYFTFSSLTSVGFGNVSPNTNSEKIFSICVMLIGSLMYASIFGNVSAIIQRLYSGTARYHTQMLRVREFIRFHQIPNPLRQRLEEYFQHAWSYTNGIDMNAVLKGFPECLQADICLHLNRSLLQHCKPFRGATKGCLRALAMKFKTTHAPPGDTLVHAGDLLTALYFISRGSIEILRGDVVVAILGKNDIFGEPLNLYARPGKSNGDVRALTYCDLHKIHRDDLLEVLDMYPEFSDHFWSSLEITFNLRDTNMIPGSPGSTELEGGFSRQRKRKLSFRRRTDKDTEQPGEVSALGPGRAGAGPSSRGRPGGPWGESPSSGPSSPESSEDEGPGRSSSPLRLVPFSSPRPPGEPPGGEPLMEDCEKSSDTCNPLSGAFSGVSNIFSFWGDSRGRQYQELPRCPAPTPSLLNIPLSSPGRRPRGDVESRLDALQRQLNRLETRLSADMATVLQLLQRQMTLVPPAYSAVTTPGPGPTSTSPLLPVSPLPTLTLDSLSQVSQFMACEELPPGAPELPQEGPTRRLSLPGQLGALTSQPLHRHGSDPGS
T2 sequence (P08684 whole entry): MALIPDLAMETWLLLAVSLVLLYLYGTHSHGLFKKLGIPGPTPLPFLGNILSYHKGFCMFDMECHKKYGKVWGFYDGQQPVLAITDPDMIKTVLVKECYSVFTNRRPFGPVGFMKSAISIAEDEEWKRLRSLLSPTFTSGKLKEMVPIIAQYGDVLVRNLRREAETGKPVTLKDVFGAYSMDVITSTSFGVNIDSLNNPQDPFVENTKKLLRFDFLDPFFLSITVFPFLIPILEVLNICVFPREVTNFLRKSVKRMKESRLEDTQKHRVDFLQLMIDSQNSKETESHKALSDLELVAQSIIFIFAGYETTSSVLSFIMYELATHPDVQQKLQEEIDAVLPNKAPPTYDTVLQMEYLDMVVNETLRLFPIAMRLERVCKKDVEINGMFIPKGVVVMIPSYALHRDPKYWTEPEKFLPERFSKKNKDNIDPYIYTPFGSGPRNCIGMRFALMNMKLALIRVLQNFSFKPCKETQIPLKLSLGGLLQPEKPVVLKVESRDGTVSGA
Phosphatidylinositol 4-kinase beta, sequence (Q9UBF8 whole entry): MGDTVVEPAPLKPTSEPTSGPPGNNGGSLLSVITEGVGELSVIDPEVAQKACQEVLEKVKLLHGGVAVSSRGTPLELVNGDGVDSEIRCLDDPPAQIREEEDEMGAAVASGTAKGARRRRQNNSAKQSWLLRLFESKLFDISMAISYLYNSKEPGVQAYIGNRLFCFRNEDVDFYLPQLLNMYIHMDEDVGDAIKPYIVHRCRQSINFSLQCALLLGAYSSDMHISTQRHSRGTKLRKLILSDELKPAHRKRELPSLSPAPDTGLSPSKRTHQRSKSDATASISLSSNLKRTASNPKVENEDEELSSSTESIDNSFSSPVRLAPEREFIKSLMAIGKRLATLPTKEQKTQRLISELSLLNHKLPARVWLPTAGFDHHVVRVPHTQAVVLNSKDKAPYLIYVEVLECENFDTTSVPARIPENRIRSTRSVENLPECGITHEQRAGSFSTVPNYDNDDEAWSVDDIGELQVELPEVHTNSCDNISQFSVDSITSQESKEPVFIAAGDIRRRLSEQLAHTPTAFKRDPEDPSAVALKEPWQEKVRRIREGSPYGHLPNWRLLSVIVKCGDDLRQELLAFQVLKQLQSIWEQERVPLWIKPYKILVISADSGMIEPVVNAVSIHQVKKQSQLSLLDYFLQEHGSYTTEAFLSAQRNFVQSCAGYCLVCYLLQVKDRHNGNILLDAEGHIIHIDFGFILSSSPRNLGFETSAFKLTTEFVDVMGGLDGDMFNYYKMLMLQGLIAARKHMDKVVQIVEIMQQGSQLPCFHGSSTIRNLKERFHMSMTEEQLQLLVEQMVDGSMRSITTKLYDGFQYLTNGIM

| SMILES | solubility kinetic at 1.5 h [4] [µM] | logD at 1.5 h [16] | Therm_solubility [1] | IC50 [17] | IC50 [18] | also measured |
| --- | --- | --- | --- | --- | --- | --- |
| COc1ccc(NC(=O)N2CCN(c3nc(N)nc4scnc34)[C@@H](C)C2)c(C)n1 | > 350 |  |  |  |  | solubility thermodynamic at 1.5 h [1]: 362 µM (≈ 150 µg/mL); IC50 [2]: > 30 µM; IC50 [3]: > 20 µM |
| COc1ccc(NC(=O)N2CCN(c3nc(N)nc4scnc34)[C@@H](C)C2)cc1 | > 350 | 2.32 |  |  |  | solubility thermodynamic at 1.5 h [1]: 30 µM (≈ 12 µg/mL); fraction unbound [5]: 0.02; CL/F [6]: 42 mL/min/kg; fAUC [7]: 0.205 µM·h; fCmax [8]: 194 nM; clearance [9]: 29 mL/min/kg; fAUC [10]: 0.03 µM·h; half-life [11]: 54 min; Vd [12]: 1 L/kg; bioavailability [13]: 68%; IC50 [2]: 17 µM; IC50 [3]: > 20 µM; microsomal CLint at 0.75 h, 3 µM [14]: 14 µL/min/mg; microsomal CLint at 0.75 h, 3 µM [15]: 35 µL/min/mg |
| COc1ccc(NC(=O)N2C[C@H](C)N(c3nc(N)nc4scnc34)C[C@H]2C)cc1 | 88 (≈ 36.4 µg/mL) |  | Nd(Insoluble) | Nd(Insoluble) | Nd(Insoluble) |  |
| COc1ccc(NC(=O)N2CCN(c3nc(N)nc4scnc34)[C@H](C)C2)c(C)c1 | 170 (≈ 70.3 µg/mL) |  | Nd(Insoluble) |  |  |  |
| Nc1nc(N2CCN(C(=O)Nc3cccnc3)CC2)c2ncsc2n1 | > 350 | 1.46 |  |  |  |  |
| COc1ccc(NC(=O)N2CCN(c3nc(N)nc4scnc34)CC2C)cc1 (stereo not drawn) | > 350 |  | Nd(Insoluble) | Nd(Insoluble) | Nd(Insoluble) |  |
| COc1ccc(NC(=O)N2C3CCC2CN(c2nc(N)nc4scnc24)C3)cc1 | > 350 |  | Nd(Insoluble) | Nd(Insoluble) | Nd(Insoluble) |  |
| Nc1nc(N2CCN(C(=O)c3cc4ccccc4[nH]3)CC2)c2ncsc2n1 | 14 (≈ 5.31 µg/mL) | 2.84 |  |  |  |  |
| COc1ccc(NC(=O)N2CCN(c3nc(N)nc4scnc34)CC2)c(C)c1 | 33 (≈ 13.2 µg/mL) | 2.03 |  |  |  |  |
| COc1ccc(NC(=O)N2CC3CCC(C2)N3c2nc(N)nc3scnc23)cc1 | > 350 |  | Nd(Insoluble) | Nd(Insoluble) | Nd(Insoluble) |  |
| COc1ccc(NC(=O)N2C[C@@H](C)N(c3nc(N)nc4scnc34)[C@@H](C)C2)cc1 | 83 (≈ 34.3 µg/mL) |  | Nd(Insoluble) | Nd(Insoluble) | Nd(Insoluble) |  |
| Nc1nc(N2CCN(C(=O)c3cn4ccccc4n3)CC2)c2ncsc2n1 | > 350 | 1.58 |  |  |  |  |
| COc1ccc(NC(=O)C2CCN(c3nc(N)nc4scnc34)CC2)cc1 |  |  |  |  |  | IC50 [19]: > 6 µM |
| Nc1nc(N2CCN(C(=O)COc3ccc(Cl)cc3)CC2)c2ncsc2n1 | 13 (≈ 5.26 µg/mL) | 2.68 |  |  |  |  |
| COc1ccc(NC(=O)N2CCN(c3nc(N)nc4sncc34)[C@@H](C)C2)c(C)c1 | > 350 | 1.96 |  |  |  | solubility thermodynamic at 1.5 h [1]: 52 µM (≈ 21.5 µg/mL) |
| Nc1nc(N2CCN(C(=O)c3nc4ccccc4[nH]3)CC2)c2ncsc2n1 | 38 (≈ 14.5 µg/mL) | 2.54 |  |  |  |  |
| Nc1nc(N2CCN(C(=O)COc3ccc(Cl)cc3)CC2)c2nc(-c3cccnc3)sc2n1 |  |  |  | Nd(Insoluble) | Nd(Insoluble) | logD [20]: Nd(Insoluble); Kinetic_solubility [21]: Nd(Insoluble); microsomal CLint at 0.75 h, 3 µM [14]: 34 µL/min/mg; microsomal CLint at 0.75 h, 3 µM [15]: 133 µL/min/mg |
| COc1ccc(NC(=O)N2CCN(c3nc(N)nc4scnc34)C(C)C2)cc1 (stereo not drawn) | > 350 |  | Nd(Insoluble) | Nd(Insoluble) | Nd(Insoluble) |  |
